Bioassay records (PubChem BioAssay)
Shown are actives, neighbours in structure and some others; about 2.3% of the full set was active somewhere.
TRPC4 PAM: positive allosteric modulators of TRPC4, primary screen, cell-based, mouse TRPC4beta, HEK293 mu-opioid, Fluo-4 calcium; B-score at 10 µM; AID 2227, 2009; 310,000 tested, 0.42% active; DAMGO EC20, Fluo-4 Ca2+ flux; active compounds read high; Short transient receptor potential channel 4 (Mus musculus), Q9QUQ5;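 active = B-score of calcium response area above 5 SD of library B-scores, with initial fluorescence ratio within 5 SD of library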
Target sequence (Q9QUQ5 whole entry, looked up): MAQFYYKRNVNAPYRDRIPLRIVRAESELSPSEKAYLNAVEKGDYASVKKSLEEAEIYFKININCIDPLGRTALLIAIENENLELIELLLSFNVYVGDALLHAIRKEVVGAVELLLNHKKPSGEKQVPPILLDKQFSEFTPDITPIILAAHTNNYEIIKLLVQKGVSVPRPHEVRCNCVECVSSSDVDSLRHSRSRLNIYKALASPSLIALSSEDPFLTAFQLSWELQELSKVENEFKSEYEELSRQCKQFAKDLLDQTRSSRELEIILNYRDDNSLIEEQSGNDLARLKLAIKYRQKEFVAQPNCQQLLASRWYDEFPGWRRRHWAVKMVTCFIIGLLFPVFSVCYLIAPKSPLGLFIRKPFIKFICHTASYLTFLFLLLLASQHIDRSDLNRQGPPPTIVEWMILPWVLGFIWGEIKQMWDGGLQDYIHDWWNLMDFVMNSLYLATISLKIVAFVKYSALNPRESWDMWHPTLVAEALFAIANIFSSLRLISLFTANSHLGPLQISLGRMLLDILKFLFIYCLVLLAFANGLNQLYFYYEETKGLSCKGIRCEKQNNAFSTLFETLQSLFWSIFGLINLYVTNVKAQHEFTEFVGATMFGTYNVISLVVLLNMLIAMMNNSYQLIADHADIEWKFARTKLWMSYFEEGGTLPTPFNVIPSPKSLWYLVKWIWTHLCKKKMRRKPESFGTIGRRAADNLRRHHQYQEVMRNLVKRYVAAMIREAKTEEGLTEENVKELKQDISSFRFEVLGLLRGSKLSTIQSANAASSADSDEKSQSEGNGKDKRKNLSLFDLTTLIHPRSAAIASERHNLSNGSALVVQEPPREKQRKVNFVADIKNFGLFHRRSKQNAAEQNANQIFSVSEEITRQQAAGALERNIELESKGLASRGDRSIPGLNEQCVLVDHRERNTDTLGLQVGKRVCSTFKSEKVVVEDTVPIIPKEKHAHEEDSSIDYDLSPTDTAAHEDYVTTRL
TRPC4 block: inhibitors of mouse TRPC4 channel, primary screen, Fluo4 calcium, HEK293 TRPC4beta/mu-opioid cells; Short transient receptor potential channel 4 (Mus musculus), Q9QUQ5; DAMGO-evoked Fluo4 calcium flux; active compounds read low; B-score at 10 µM; 300,000 tested, 0.39% active;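 active = B-score over 3 SD under the library average, no early fluorescence shift, positive overall ratio signal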
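Assay system: HEK293 cells with stable TRPC4beta plus mu-opioid receptor expression. Dosing: single dose. Measured by: Fluo4 Ca2+ flux fluorescence. Also added: DAMGO in two steps, submaximal then maximal. Read-out: B score from integrated Fluo4 fluorescence ratio.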
TRPC6 activator: mouse TRPC6 channel activators, primary screen, cell-based, HEK293, membrane potential dye; Short transient receptor potential channel 6 (Mus musculus), Q61143; HEK293-TRPC6 membrane potential dye fluorescence; active compounds read high; B-score at 10 µM; 310,000 tested, 0.13% active; AID 2550, 2010;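 active = B-score of the integrated fluorescence ratio above library mean plus 3 SD, and starting fluorescence ratio within library mean plus 5 SD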;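 note: higher score means more depolarization so channel activation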
TRPC4 agonist: activators of mouse TRPC4 channel, primary screen, Fluo4 calcium, HEK293 TRPC4beta/mu-opioid cells; AID 2237, 2010; Fluo4 calcium fluorescence; active compounds read high; Short transient receptor potential channel 4 (Mus musculus), Q9QUQ5; B-score at 10 µM; 310,000 tested, 0.49% active;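 active = B-score above 5 SD of library B-scores, and initial fluorescence ratio not above library mean plus 5 SD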;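 note: positive B-score marks a calcium rise read as TRPC4 activation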
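Assay system: HEK293 stable line with TRPC4beta plus mu-opioid receptor; schedule: 45 min room-temperature Fluo4 loading, 110 s read; technique: kinetic Fluo4 calcium fluorescence; evaluation: integrated baseline-normalised fluorescence ratio, converted to per-well B score; controls: buffer (low) and maximal DAMGO (high)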
TRPC6 inhibitor: mouse TRPC6 channel inhibitors, primary screen, cell-based, HEK293, membrane potential dye; Short transient receptor potential channel 6 (Mus musculus), Q61143; ACh-evoked depolarization; active compounds read low; B-score at 10 µM; 310,000 tested, 1.1% active; AID 2553, 2010;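 active = B-score under library mean minus 3 SD, initial fluorescence not abnormally high, positive integrated signal ratio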;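 note: B-score derived from integrated fluorescence ratio over the kinetic read; more negative B-score means stronger inhibition of depolarization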
TRPC4 sel inh 2: second check of whether TRPC6 inhibitors also affect mouse TRPC4 | shares compounds with TRPC6 inhibitor | HEK293 TRPC4/MOR, membrane potential dye fluorescence; channel activated by saturating DAMGO dose | inhibition, % at 10 µM | 920 tested, 42% active | AID 2776;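 active = compounds whose fluorescence signal differed from control wells by over 3 SD, either direction, in both duplicate plates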
TRPC4 spec: mouse TRPC4 modulation by TRPC6 hits, confirmation, selectivity assay for TRPC6 inhibitor project, cell-based, HEK293 TRPC4/mu-opioid, membrane potential dye; shares compounds with TRPC6 inhibitor; membrane potential fluorescence; activity change, negative = inhibition, % at 10 µM; 920 tested, 61% active; AID 2777, 2010;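 active = rise or fall in signal beyond 3 SD of buffer-only wells in both replicate plates, either sign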;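 note: integrated kinetic ratio of fluorescence range over baseline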
HEK293 MPD ctr 2-1: nonspecific membrane potential effects, parental HEK293, confirmation, counter-screen for TRPC6 inhibitor project, cell-based, second counter screen. AID 2779, 2010. parental HEK293 membrane potential dye fluorescence; maximal acetylcholine challenge after compound addition. 920 tested, 31% active. shares compounds with TRPC6 inhibitor. signal change vs control, % at 10 µM;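 active = membrane potential signal moving either way by over 3 SD of the maximum-effect control, in both duplicate plates, meaning non-specific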
HEK293 MPD ctr-1: membrane potential modulation in parental HEK293, confirmation, counter-screen for TRPC6 inhibitor project, cell-based; parental HEK293 membrane potential dye fluorescence; AID 2780, 2010; 920 tested, 60% active; shares compounds with TRPC6 inhibitor; membrane potential signal change, % at 10 µM;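 active = membrane potential signal shifting up or down by more than 3 SD of buffer-only wells, on both duplicate plates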
HEK293 MPD ctr-2: parental HEK293 membrane potential modulation, confirmation, counter-screen for TRPC6 modulator project, cell-based. shares compounds with TRPC6 inhibitor. membrane potential dye fluorescence. membrane potential signal change, % at 10 µM. 2,400 tested, 51% active. AID 488924, 2010;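 active = membrane potential signal moves up or down beyond 5 SD from buffer-only wells, on both duplicate plates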
HEK293 MPD ctr 2-2: second check of TRPC6 modulator effects in parental HEK293 cells; shares compounds with TRPC6 inhibitor; inhibition, % at 10 µM; membrane potential dye fluorescence; after compound, maximal acetylcholine stimulation; 2,400 tested, 14% active;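 active = membrane potential signal drops by more than 5 SD from the mean control signal, in both duplicate plates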
TRPC4 ctr mod: TRPC4 modulation by TRPC6 hit compounds, confirmation, selectivity assay for TRPC6 modulator project, cell-based, HEK293 TRPC4/mu-opioid, membrane potential dye, mouse; membrane potential fluorescence; shares compounds with TRPC6 inhibitor; 2,400 tested, 69% active; percent change from control (negative = decrease, positive = increase), % at 10 µM; AID 488927, 2010;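 active = membrane potential signal moved up or down beyond 5 SD of buffer control wells, in both duplicate plates, actives on both sides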
TRPC4/MOR inh 2: mouse TRPC4 off-target activity of TRPC6 modulators, second screen; HEK293 TRPC4/mu-opioid, membrane potential dye fluorescence; stimulated with maximal-effect DAMGO; inhibition, % at 10 µM; shares compounds with TRPC6 inhibitor; 2,400 tested, 55% active;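 active = drop in membrane potential signal beyond 5 SD of the control wells in both duplicate plates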;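 note: TRPC4 counter screen for TRPC6 hits run under conditions tuned for TRPC6 not TRPC4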
TRPC6 block conf: mouse TRPC6 channel inhibitors, confirmation, HEK293 cells, membrane potential dye, duplicate; shares compounds with TRPC6 inhibitor; ACh-evoked depolarization; inhibition, % at 10 µM; 3,300 tested, 43% active;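 active = fluorescence ratio falls more than 5 SD below the full-stimulation control mean, in both duplicate runs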;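 note: integrated fluorescence ratio of peak minus minimum over baseline after agonist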
TRPC6 act conf: mouse TRPC6 channel activators, confirmation, HEK293 cells, membrane potential dye, duplicate; HEK293-TRPC6 membrane potential dye fluorescence, FDSS; 2,800 tested, 11% active; shares compounds with TRPC6 inhibitor; activation, % at 10 µM; AID 488961, 2010;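 active = ratio signal rise beyond 5 SD above unstimulated control wells' mean, seen in both duplicate runs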
Of the large screens only hits and unclear results are named; the others gave an inactive call (follow-up assays come after a bar, where shown).

S=C(NCc1ccncc1)Nc1cccc(Cl)c1	none
COc1ccc(/C=C(\C#N)c2nc3ccccc3[nH]2)cc1O	none
CN(C)CCCNc1c2ccccc2nc2ccccc12	TRPC4 block -6, TRPC6 inhibitor -11 | HEK293 MPD ctr-2 -268% | HEK293 MPD ctr 2-2 177% | TRPC4 ctr mod -44% | TRPC4/MOR inh 2 78% | TRPC6 block conf 88% | TRPC6 act conf inactive
Oc1ccccc1Oc1ncc(Br)c(Cl)n1	none
Cc1cccc(NS(=O)(=O)c2ccc(Oc3ccccc3)cc2)n1	TRPC6 inhibitor -6.3 | HEK293 MPD ctr-2 inactive | HEK293 MPD ctr 2-2 inactive | TRPC4 ctr mod 8.5% | TRPC4/MOR inh 2 inactive | TRPC6 block conf inactive | TRPC6 act conf inactive
Fc1ccc(C(c2nnnn2Cc2cccs2)N2CCN(C3CCCC3)CC2)cc1 (stereo not drawn)	none
COc1ccc(OC)c2c(C)cc(C)nc12	none
CCCCCN1C=CC=C/C1=C\C=C(C#N)C#N	TRPC6 activator 15, TRPC6 inhibitor -5.3 | HEK293 MPD ctr-2 712% | HEK293 MPD ctr 2-2 inactive | TRPC4 ctr mod inactive | TRPC4/MOR inh 2 inactive | TRPC6 block conf inactive | TRPC6 act conf 100%
CCC(=O)c1c(NCCc2ccccc2)cc(C)oc1=O	none
CN(Cc1ccccc1)Cc1c(O)ccc2ccccc12	none
CCN(CC)c1ccc(CNc2nc3ccccc3n2CCN2CCCCC2)cc1	TRPC4 agonist 119, TRPC6 inhibitor -5.9 | HEK293 MPD ctr-2 inactive | HEK293 MPD ctr 2-2 inactive | TRPC4 ctr mod 32% | TRPC4/MOR inh 2 97% | TRPC6 block conf 52% | TRPC6 act conf inactive
Oc1ccccc1Oc1ncc(Br)c(N2CCOCC2)n1	TRPC6 inhibitor -7.2 | TRPC4 sel inh 2 inactive | TRPC4 spec inactive | HEK293 MPD ctr 2-1 inactive | HEK293 MPD ctr-1 inactive | TRPC6 block conf inactive | TRPC6 act conf inactive
Cc1ccc(-c2nc3c(c(=O)c4ccccc4n3C)c(=O)n2-c2ccc(F)cc2)cc1	none
COc1ccc(C(=O)NC(=S)NCc2cccnc2)cc1Cl	none
Cn1c(=O)c2c(nc(SCCN3CCCCC3)n2Cc2ccc(Cl)cc2)n(C)c1=O	TRPC4 PAM 40, TRPC4 agonist 80, TRPC6 inhibitor -6.2 | HEK293 MPD ctr-2 -121% | HEK293 MPD ctr 2-2 inactive | TRPC4 ctr mod 26% | TRPC4/MOR inh 2 93% | TRPC6 block conf inactive | TRPC6 act conf inactive
CC(=O)NC(Cc1cc(C)ccc1C)C(=O)N1CCN(C(=O)c2ccc([N+](=O)[O-])cc2)CC1 (stereo not drawn)	none
CN1CCN(CCCn2cnc3c(=O)oc4ccccc4c32)CC1	TRPC6 inhibitor -5.1 | HEK293 MPD ctr-2 -269% | HEK293 MPD ctr 2-2 inactive | TRPC4 ctr mod -48% | TRPC4/MOR inh 2 inactive | TRPC6 block conf inactive | TRPC6 act conf inactive
O=C(O)c1cc(-c2ccc(/C=N/N3C(=O)C4C5C=CC(C6CC56)C4C3=O)o2)ccc1Cl (stereo not drawn)	none
O=c1c2ccccc2nc(SCCN2CCCCC2)n1CCc1ccccc1	TRPC6 inhibitor -7.8 | TRPC4 sel inh 2 42% | TRPC4 spec inactive | HEK293 MPD ctr 2-1 inactive | HEK293 MPD ctr-1 inactive | TRPC6 block conf 68% | TRPC6 act conf inactive
O=C(Cn1ncc2c(=O)oc3ccccc3c21)NC1CC1	none
Cc1nnc(SCCn2c(N3CCN(C)CC3)nc3c2c(=O)[nH]c(=O)n3C)s1	TRPC6 inhibitor -10.2 | TRPC4 sel inh 2 74.0% | TRPC4 spec -36.2% | HEK293 MPD ctr 2-1 inactive | HEK293 MPD ctr-1 -592.0% | TRPC6 block conf 68.8% | TRPC6 act conf inactive
COc1ccccc1CNC(=O)C1CC2Cn3c(nc4ccccc43)C2N1C (stereo not drawn)	TRPC6 activator 13 | HEK293 MPD ctr-2 inactive | HEK293 MPD ctr 2-2 inactive | TRPC4 ctr mod inactive | TRPC4/MOR inh 2 inactive | TRPC6 block conf inactive | TRPC6 act conf inactive
CC1=NN(c2ccccc2)C(=O)/C1=C/C=C/c1ccc(N(C)C)cc1	TRPC6 inhibitor -12 | TRPC4 sel inh 2 74% | TRPC4 spec -14% | HEK293 MPD ctr 2-1 inactive | HEK293 MPD ctr-1 -140% | TRPC6 block conf 81% | TRPC6 act conf inactive
CC1Cc2cc(S(=O)(=O)N3CCC(C(=O)N(C)Cc4ccco4)CC3)ccc2N1C(=O)C1CCC1 (stereo not drawn)	none
